# Measured values of several laboratories.
# Each line is one published result; the experiments were not run side by side.
# Cell line: Jurkat
# Effect on: cell growth or viability
SMILES,assay,setting,IC50
CC[C@]1(O)C[C@H]2CN(CCc3c([nH]c4ccccc34)[C@@](C(=O)OC)(c3cc4c(cc3OC)N(C=O)[C@H]3[C@@](O)(C(=O)OC)[C@H](OC(C)=O)[C@]5(CC)C=CCN6CC[C@]43[C@@H]65)C2)C1,MTT,,1.1 nM
O=C1CCCCC1C1C2C=CC=CC1/C(=C/Cc1ccccc1)C2 (stereo not drawn),flow cytometry,,61 nM
CCCCN(Cc1ccc(C(=O)NO)cc1)C(=O)Nc1ccccc1,ATP luminescence,72 h,7410 nM
CC(=O)O[C@H](C)C(=O)CCCCCCC(=O)Nc1ccccc1,thymidine uptake,,> 100000 nM
O=C1CCCCC1C1C2C=CC=CC1C(C1CC1)=C2 (stereo not drawn),flow cytometry,,39 nM
CCCON(Cc1ccc(C(=O)NO)cc1)C(=O)Nc1ccccc1,ATP luminescence,72 h,7090 nM
COCCOCOc1ccc(C(=O)/C=C/c2ccc(C(=O)O)cc2)cc1C12CC3CC(CC(C3)C1)C2,ATP luminescence,24 h,1800 nM
CCCCCC/C=C1\CC2C=CC=CC1C2C1CCCCC1=O (stereo not drawn),flow cytometry,,29 nM
C[C@@H](O)C(=O)CCCCCCC(=O)Nc1ccccc1,thymidine uptake,,92000 nM
CC(=O)O[C@H]1C(=O)[C@@]2(C)[C@H]([C@H](OC(=O)c3ccccc3)[C@]3(O)C[C@H](OC(=O)[C@H](O)[C@@H](NC(=O)c4ccccc4)c4ccccc4)C(C)=C1C3(C)C)[C@]1(OC(C)=O)CO[C@@H]1C[C@@H]2O,,72 h,2.8 nM
COc1cccc2c1C(=O)c1c(O)c3c(c(O)c1C2=O)C[C@@](O)(C(=O)CO)C[C@@H]3O[C@H]1C[C@H](N)[C@H](O)[C@H](C)O1,MTT,48 h,2.5 µg/mL
COCCOCOc1cc(O)c(-c2cc(-c3ccc(C(=O)O)cc3)no2)cc1C12CC3CC(CC(C3)C1)C2,ATP luminescence,24 h,1950 nM
COc1cc(/C=C/C(=O)CC(=O)/C=C/c2ccc(O)c(OC)c2)ccc1O,MTT,48 h,28.9 µg/mL
CCCCCCCCC1=CC2C=CC=CC1C2C1CCCCC1=O (stereo not drawn),flow cytometry,,79 nM
COc1ccc(/C=C\c2cc(OC)c(OC)c(OC)c2)cc1O,,,5 nM
